Among the data in ChEMBL document CHEMBL4138199, “Microwave-promoted facile access to 4-aminoquinoline-phthalimides: Synthesis and anti-plasmodial evaluation” (Eur J Med Chem, 2018) are IC50 and selectivity ratio values, retold here.

The IC50 is the midpoint of a concentration-inhibition curve.

In series [1] the test system is Plasmodium falciparum. Put plainly: Antiplasmodial activity against ring-stage of chloroquine-resistant/mefloquine-sensitive Plasmodium falciparum W2 assessed as parasite growth inhibition after 48 hrs by YOYO-1 dye-based flow cytometric method. Format: functional, organism-based. The note with it: W2, 48 h. Put shortly:
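Parasites grown in RPMI-1640 with 10% human serum and synchronized with 5% D-sorbitol. Ring-stage cultures exposed 48 h to graded compound levels (DMSO ≤0.1%), then fixed 48 h in 1% formaldehyde/PBS pH 7.4 at room temperature. Stained with 1 nM YOYO-1 in 0.1% Triton X-100/PBS; parasitemia by flow cytometry. IC50 from non-linear fit of % control parasitemia, duplicate experiments.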
(In flow cytometry, cells or beads pass a laser one at a time.)

Series [2] deals with J774. Put plainly: Cytotoxicity against mouse J774 cells assessed as decrease in cell survival after 24 hrs by fluorimetric method. It counts as cell-based. The note with it: J774, 24 h. Put shortly: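 J774 murine macrophages grown in DMEM with 10% de-complemented fetal calf serum under 5% CO2. Fluorescence read at 540 nm excitation and 590 nm emission. Percent survival is compound-well fluorescence divided by that of control wells with cells in a DMSO dilution series (1% to 0.03125% v/v).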

Series [3] can be described thus: Selectivity index, ratio of IC50 for mouse J774 cells to IC50 for ring-stage of chloroquine-resistant/mefloquine-sensitive Plasmodium falciparum W2. It counts as toxicity. The following applies: read-out: Ratio IC50.

For `O=C1c2ccccc2C(=O)N1CCNc1ccnc2cc(Cl)ccc12`, in series [1], the half-maximal inhibitory concentration (IC50) amounted to 1110 nM. On the same count and under the same terms, for `O=C1c2c(Cl)c(Cl)c(Cl)c(Cl)c2C(=O)N1CCCNc1ccnc2cc(Cl)ccc12` the value was 570 nM; for `O=C1c2cccc([N+](=O)[O-])c2C(=O)N1CCNc1ccnc2cc(Cl)ccc12`, 7550 nM.

Consider `O=C1c2cccc(F)c2C(=O)N1CCCCCCNc1ccnc2cc(Cl)ccc12`, for which, in series [1], the IC50 came out at 240 nM. With `O=C1c2ccc(F)cc2C(=O)N1CCCNc1ccnc2cc(Cl)ccc12`, the concentration for half-maximal inhibition (IC50) in series [1] was determined as 1190 nM. Same read-out and setting: the figure for `O=C1c2ccccc2C(=O)N1CCCCCCCCNc1ccnc2cc(Cl)ccc12` is 140 nM.

`O=C1c2c(Br)c(Br)c(Br)c(Br)c2C(=O)N1CCCNc1ccnc2cc(Cl)ccc12`: the IC50 in series [1] was 3760 nM. The same measure, in the same setting: the figure for `O=C1c2c(Br)c(Br)c(Br)c(Br)c2C(=O)N1CCNc1ccnc2cc(Cl)ccc12` is 400 nM. In the case of `O=C1c2ccc(F)cc2C(=O)N1CCCCCCNc1ccnc2cc(Cl)ccc12`, the IC50 in series [1] worked out at 120 nM; in series [2], 15200 nM. For the same compound, the selectivity ratio in series [3] was 126. Turning to `O=C1c2c(Cl)c(Cl)c(Cl)c(Cl)c2C(=O)N1CCNc1ccnc2cc(Cl)ccc12`, the IC50 in series [1] was determined as 210 nM. As to `O=C1c2cccc(F)c2C(=O)N1CCCCCCCCNc1ccnc2cc(Cl)ccc12`, the IC50 in series [1] turned out to be 120 nM; in series [2] it was 28200 nM. Moreover, the selectivity ratio in series [3] turned out to be 235.

For the compound `O=C1c2ccc(F)cc2C(=O)N1CCCCNc1ccnc2cc(Cl)ccc12`, the IC50 in series [1] came out at 420 nM. As to `O=C1c2cccc(F)c2C(=O)N1CCNc1ccnc2cc(Cl)ccc12`, the IC50 in series [1] was determined as 4730 nM. On the same count and under the same terms, for `C[C@@H]1CC[C@H]2[C@@H](C)C(=O)O[C@@H]3O[C@@]4(C)CC[C@@H]1[C@]32OO4` [ARTEMISININ] the value was 7 nM.

`O=C1c2ccc(F)cc2C(=O)N1CCCCCCCCNc1ccnc2cc(Cl)ccc12`: the IC50 in series [1] came out at 170 nM. The same measure, in the same setting: for `O=C1c2cccc(F)c2C(=O)N1CCCCNc1ccnc2cc(Cl)ccc12` the value was 640 nM. On the same count and under the same terms, the figure for `O=C1c2ccccc2C(=O)N1CCCNc1ccnc2cc(Cl)ccc12` is 1510 nM. In the case of `O=C1c2c(Br)c(Br)c(Br)c(Br)c2C(=O)N1CCCCCCNc1ccnc2cc(Cl)ccc12`, the IC50 in series [1] was determined as 100 nM; in series [2] it was 29100 nM. In addition, the selectivity ratio in series [3] stood at 291. `O=C1c2cccc(F)c2C(=O)N1CCCNc1ccnc2cc(Cl)ccc12`: the half-inhibitory concentration (IC50) in series [1] turned out to be 3960 nM. Still for that read-out and setting: the figure for `O=C1c2ccccc2C(=O)N1CCCCNc1ccnc2cc(Cl)ccc12` is 370 nM. In the case of `O=C1c2ccccc2C(=O)N1CCCCCCNc1ccnc2cc(Cl)ccc12`, the IC50 in series [1] is 110 nM; in series [2], 14300 nM. In series [3], the selectivity ratio was 130. For the compound `O=C1c2ccc(F)cc2C(=O)N1CCNc1ccnc2cc(Cl)ccc12`, the IC50 in series [1] worked out at 4560 nM. Still for that read-out and setting: for `O=C1c2cccc([N+](=O)[O-])c2C(=O)N1CCCCCCNc1ccnc2cc(Cl)ccc12` the value was 150 nM; for `O=C1c2c(Cl)c(Cl)c(Cl)c(Cl)c2C(=O)N1CCCCNc1ccnc2cc(Cl)ccc12`, 270 nM; for `O=C1c2c(Br)c(Br)c(Br)c(Br)c2C(=O)N1CCCCNc1ccnc2cc(Cl)ccc12`, 190 nM. On the same count and under the same terms, the figure for `O=C1c2c(Cl)c(Cl)c(Cl)c(Cl)c2C(=O)N1CCCCCCNc1ccnc2cc(Cl)ccc12` is 460 nM.
